According to ChEMBL document CHEMBL2057071, “Hit-to-lead investigation of a series of novel combined dopamine D2 and muscarinic M1 receptor ligands with putative antipsychotic and pro-cognitive potential” (Bioorg Med Chem Lett, 2012):

Assays:
[1] = biological target: Voltage-gated inwardly rectifying potassium channel KCNH2 (Homo sapiens, UniProt Q12809); assay: Inhibition of human ERG expressed in CHO cells after 30 mins by Rb+ flux assay
Liver microsomes [2] = assay: Intrinsic clearance in human liver microsomes at 1 uM after 60 mins; assay type: ADME, Microsome; settings: 1 h
D(2) dopamine receptor [3] = biological target: T1, D(2) dopamine receptor (Homo sapiens, UniProt P14416); assay: Displacement of [3H]raclopride from human D2L receptor expressed in CHO cells after 60 mins by scintillation proximity assay; assay type: cell-based
T1 sequence (P14416 whole entry): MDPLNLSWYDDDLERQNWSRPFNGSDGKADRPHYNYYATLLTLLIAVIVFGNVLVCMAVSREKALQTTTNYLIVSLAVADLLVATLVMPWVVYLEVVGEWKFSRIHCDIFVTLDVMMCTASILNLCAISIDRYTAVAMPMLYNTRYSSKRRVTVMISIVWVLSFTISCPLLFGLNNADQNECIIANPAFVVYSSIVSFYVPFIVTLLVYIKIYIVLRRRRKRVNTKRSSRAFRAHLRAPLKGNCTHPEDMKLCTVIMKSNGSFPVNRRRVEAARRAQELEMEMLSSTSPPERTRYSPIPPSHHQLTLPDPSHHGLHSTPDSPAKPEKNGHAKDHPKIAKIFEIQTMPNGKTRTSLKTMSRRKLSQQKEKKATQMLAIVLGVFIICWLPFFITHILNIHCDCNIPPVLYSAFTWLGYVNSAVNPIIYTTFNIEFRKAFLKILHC

[4] = biological target: T2, Muscarinic acetylcholine receptor M1 (Homo sapiens, UniProt P11229); assay: Agonist activity at human M1 receptor expressed in CHO-K1 cells assessed as calcium mobilization for 6 mins by Calcium4-based staining; assay type: functional, cell-based
T2 sequence (P11229 whole entry): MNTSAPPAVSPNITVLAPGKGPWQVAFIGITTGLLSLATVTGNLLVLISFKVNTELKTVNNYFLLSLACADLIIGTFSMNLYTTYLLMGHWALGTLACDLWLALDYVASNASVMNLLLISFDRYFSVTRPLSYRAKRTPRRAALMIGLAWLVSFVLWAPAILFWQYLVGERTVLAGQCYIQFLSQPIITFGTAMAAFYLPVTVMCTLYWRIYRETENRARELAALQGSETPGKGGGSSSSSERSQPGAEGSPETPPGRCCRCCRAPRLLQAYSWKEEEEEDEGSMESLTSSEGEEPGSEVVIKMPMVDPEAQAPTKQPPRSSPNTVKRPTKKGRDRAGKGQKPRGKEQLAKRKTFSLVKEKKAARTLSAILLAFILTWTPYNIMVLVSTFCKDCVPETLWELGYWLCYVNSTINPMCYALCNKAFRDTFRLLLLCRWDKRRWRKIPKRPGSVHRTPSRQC

[5] = biological target: T3, Muscarinic acetylcholine receptor M1 (Homo sapiens) (UniProt P11229); assay: Agonist activity at human M1 receptor expressed in CHO-K1 cells assessed as calcium mobilization at 10 uM for 6 mins by Calcium4-based staining; assay type: functional, cell-based
T3 sequence (whole entry): T2 sequence (P11229 whole entry)
How it was run: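 Functional agonism read as percent activity at 10 µM test concentration when no EC₅₀ could be established; means of two experiments.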

[6] = Dissociation constant, pKa of the compound; assay type: physicochemical
[7] = Lipophilicity, logP of the compound; assay type: physicochemical; settings: octanol/water
[8] = biological target: T4, Muscarinic acetylcholine receptor M4 (Homo sapiens) (UniProt P08173); assay: Agonist activity at human muscarinic M4 receptor expressed in BHK-21 cells assessed as calcium mobilization at 10 uM for 6 mins by Calcium4-based staining relative to acetylcholine; assay type: functional, cell-based
T4 sequence (whole entry): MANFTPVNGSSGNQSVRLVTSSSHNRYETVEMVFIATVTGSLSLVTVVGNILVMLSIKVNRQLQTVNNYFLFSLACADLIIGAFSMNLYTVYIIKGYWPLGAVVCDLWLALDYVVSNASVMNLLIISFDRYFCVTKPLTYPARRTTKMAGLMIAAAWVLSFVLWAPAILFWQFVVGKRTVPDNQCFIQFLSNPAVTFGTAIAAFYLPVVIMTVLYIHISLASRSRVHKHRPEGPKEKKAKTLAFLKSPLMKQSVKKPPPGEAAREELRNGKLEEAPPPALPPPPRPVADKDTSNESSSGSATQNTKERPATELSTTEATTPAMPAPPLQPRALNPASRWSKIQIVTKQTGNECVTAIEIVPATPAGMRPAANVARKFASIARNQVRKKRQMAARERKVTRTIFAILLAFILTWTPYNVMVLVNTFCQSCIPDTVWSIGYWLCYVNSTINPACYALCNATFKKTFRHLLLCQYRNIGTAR

[9] = Plasma clearance in […] Sprague-Dawley rat; assay type: ADME, organism-based
[10] = biological target: Muscarinic acetylcholine receptor M1 (Homo sapiens, UniProt P11229, Y381A); assay: Agonist activity at human muscarinic M1 receptor Y381A mutant expressed in BHK-21 cells assessed as calcium mobilization for 6 mins by Calcium4-based staining; assay type: functional, cell-based
Chain of Muscarinic acetylcholine receptor M1 (Homo sapiens, UniProt P11229, Y381A) (P11229 whole entry Y381A): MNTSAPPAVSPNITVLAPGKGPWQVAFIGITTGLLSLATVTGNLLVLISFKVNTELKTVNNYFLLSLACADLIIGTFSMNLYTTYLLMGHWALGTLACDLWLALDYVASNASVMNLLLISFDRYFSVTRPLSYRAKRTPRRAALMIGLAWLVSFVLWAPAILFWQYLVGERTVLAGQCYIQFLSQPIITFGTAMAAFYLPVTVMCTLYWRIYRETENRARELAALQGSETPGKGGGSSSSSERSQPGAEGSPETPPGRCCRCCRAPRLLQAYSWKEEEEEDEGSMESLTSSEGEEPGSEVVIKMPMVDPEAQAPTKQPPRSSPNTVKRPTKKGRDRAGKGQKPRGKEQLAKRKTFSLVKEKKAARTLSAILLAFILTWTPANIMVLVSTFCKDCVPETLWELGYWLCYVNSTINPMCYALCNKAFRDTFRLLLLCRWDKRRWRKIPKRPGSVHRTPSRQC

Hepatocyte = assay: Intrinsic clearance in Sprague-Dawley rat hepatocytes at 1 uM after 60 mins; assay type: ADME, cell-based; settings: 1 h
[11] = biological target: T5, Muscarinic acetylcholine receptor M2 (Homo sapiens) (UniProt P08172); assay: Agonist activity at human muscarinic M2 receptor expressed in CHO-K1 cells assessed as calcium mobilization at 10 uM for 6 mins by Calcium4-based staining relative to acetylcholine; assay type: functional, cell-based
T5 sequence (whole entry): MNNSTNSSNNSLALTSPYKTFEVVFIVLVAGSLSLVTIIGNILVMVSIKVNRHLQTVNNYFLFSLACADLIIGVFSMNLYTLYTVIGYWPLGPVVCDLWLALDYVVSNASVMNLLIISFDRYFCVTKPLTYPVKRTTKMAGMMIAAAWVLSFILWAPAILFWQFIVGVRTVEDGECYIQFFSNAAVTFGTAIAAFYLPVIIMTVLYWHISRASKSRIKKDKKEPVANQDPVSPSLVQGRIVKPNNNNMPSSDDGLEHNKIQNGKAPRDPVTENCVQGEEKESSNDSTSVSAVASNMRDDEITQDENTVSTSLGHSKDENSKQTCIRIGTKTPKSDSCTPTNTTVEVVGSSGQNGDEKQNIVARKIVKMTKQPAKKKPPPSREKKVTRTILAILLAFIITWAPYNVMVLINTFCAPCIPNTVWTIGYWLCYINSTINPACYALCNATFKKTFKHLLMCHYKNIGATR

Liver microsomes [12] = assay: Intrinsic clearance in rat liver microsomes at 1 uM after 60 mins; assay type: ADME, Microsome; settings: 1 h
[13] = biological target: Muscarinic acetylcholine receptor M3 (Homo sapiens) (UniProt P20309); assay: Agonist activity at human muscarinic M3 receptor expressed in BHK-21 cells assessed as calcium mobilization atb 10 uM for 6 mins by Calcium4-based staining relative to acetylcholine; assay type: functional, cell-based
Chain of Muscarinic acetylcholine receptor M3 (Homo sapiens) (P20309 whole entry, looked up): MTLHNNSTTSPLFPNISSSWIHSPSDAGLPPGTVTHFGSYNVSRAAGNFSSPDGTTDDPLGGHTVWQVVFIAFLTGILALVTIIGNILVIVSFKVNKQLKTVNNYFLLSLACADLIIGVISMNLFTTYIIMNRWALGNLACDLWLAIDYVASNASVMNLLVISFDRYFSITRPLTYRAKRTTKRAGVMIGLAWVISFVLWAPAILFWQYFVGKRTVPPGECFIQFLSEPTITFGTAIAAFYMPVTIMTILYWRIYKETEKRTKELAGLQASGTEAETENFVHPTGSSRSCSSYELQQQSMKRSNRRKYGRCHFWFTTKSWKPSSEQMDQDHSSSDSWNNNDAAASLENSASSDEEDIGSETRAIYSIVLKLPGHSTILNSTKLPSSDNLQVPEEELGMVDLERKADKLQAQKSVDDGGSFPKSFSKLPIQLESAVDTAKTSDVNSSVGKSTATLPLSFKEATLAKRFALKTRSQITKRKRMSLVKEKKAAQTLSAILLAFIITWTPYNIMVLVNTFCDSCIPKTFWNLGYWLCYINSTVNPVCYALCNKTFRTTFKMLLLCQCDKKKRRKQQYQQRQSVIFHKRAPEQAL

[14] = biological target: T6, Muscarinic acetylcholine receptor M5 (Homo sapiens) (UniProt P08912); assay: Agonist activity at human muscarinic M5 receptor expressed in BHK-21 cells assessed as calcium mobilization at 10 uM for 6 mins by Calcium4-based staining relative to acetylcholine; assay type: functional, cell-based
T6 sequence (whole entry): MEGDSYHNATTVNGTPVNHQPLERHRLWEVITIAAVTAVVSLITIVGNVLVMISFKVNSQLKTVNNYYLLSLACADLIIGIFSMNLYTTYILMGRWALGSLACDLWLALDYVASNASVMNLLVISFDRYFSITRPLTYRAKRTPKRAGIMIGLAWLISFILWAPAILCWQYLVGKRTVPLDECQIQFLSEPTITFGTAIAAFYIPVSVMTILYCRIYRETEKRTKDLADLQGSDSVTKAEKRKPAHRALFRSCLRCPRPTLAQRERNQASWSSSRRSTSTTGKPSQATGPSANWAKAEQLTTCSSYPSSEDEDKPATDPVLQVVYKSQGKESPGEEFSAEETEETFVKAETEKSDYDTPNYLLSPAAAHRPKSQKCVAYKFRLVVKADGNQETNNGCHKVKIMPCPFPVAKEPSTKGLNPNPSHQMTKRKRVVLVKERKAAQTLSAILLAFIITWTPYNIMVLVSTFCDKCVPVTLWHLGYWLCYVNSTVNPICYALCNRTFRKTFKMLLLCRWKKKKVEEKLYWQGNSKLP

D(2) dopamine receptor [15] = biological target: T1, D(2) dopamine receptor; assay: Displacement of [3H]raclopride from human D2L receptor expressed in CHO cells at 10 uM after 60 mins by scintillation proximity assay; assay type: cell-based

Chain of Voltage-gated inwardly rectifying potassium channel KCNH2 (Q12809 whole entry): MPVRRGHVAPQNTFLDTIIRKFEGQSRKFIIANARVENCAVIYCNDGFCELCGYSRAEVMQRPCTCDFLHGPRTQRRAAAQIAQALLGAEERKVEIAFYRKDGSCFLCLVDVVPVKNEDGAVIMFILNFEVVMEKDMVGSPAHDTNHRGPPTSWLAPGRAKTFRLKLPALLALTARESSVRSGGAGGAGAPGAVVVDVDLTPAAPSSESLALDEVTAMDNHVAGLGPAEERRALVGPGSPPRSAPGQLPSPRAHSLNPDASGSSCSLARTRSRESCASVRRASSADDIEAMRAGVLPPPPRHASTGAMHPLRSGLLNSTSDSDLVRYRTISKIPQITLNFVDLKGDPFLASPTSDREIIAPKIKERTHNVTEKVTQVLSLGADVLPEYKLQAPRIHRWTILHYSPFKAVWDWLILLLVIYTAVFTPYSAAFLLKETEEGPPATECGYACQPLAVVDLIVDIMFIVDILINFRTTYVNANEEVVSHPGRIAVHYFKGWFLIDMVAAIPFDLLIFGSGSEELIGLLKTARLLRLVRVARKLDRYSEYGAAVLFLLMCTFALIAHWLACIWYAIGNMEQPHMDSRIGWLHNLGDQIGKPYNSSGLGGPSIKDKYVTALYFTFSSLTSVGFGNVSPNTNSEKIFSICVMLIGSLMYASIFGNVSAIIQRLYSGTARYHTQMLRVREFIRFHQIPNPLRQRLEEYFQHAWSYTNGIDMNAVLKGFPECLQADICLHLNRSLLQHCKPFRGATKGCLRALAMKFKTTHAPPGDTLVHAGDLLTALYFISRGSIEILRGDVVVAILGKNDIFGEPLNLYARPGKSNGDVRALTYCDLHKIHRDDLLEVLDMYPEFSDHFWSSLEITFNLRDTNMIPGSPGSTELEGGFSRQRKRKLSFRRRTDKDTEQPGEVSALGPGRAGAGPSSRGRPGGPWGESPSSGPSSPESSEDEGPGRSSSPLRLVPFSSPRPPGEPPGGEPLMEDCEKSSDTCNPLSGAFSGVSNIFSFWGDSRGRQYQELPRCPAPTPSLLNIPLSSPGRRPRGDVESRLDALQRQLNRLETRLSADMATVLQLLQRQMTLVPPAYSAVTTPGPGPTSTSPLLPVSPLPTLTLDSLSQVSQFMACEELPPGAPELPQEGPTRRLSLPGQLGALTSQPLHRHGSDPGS

Structure (SMILES) | CLH (Liver microsomes [2]) | Ki (D(2) dopamine receptor [3]) | EC50 [4] | Emax [5] | IC50 [1] | further results
O=C1COc2ccccc2N1CCCN1CCC(n2c(=O)[nH]c3ccncc32)CC1 | 0.9 L/min | > 9500 nM | 1200 nM |  | > 50000 nM | 
O=C1CCc2cccc(F)c2N1CCCN1CCC(n2c(=O)[nH]c3ccccc32)CC1 | 5.5 L/min | 95 nM | 300 nM |  |  | 
O=C1COc2ccccc2N1CCCN1CCC(n2c(=O)[nH]c3cccc(F)c32)CC1 | 12 L/min | 41 nM |  | 22% |  | 
O=C1CCc2cc(F)ccc2N1CCCN1CCC(n2c(=O)[nH]c3ccccc32)CC1 | 6.2 L/min | 6.5 nM |  | 24% |  | 
O=C1COc2ccccc2N1CCCN1CCC(n2c(=O)[nH]c3cnccc32)CC1 | 1.7 L/min | 1350 nM |  | 4% | 46000 nM | 
O=C1COc2ccccc2N1CCCN1CCC(n2c(=O)[nH]c3cc(F)ccc32)CC1 | 8.8 L/min | 2.5 nM | 66 nM |  | 1900 nM | 
O=C1CCc2ccc(F)cc2N1CCCN1CCC(n2c(=O)[nH]c3ccccc32)CC1 | 7.8 L/min | 90 nM |  | 23% |  | 
O=C1CCc2cccnc2N1CCCN1CCC(n2c(=O)[nH]c3ccccc32)CC1 | 1.3 L/min | 600 nM | 20 nM |  |  | 
O=C1CCc2c(F)cccc2N1CCCN1CCC(n2c(=O)[nH]c3ccccc32)CC1 | 4.2 L/min | 60 nM | 68 nM |  |  | 
O=c1[nH]c2ccccc2n1C1CCN(CCOc2ccccc2)CC1 [OXIPEROMIDE] | 1.4 L/min | 5.5 nM | 400 nM |  |  | pKa [6]: 7.4; logP [7]: 3.4
CC(=O)OCC[N+](C)(C)C |  |  |  |  |  | Emax [13]: 100%
O=C1COc2ccccc2N1CCCN1CCC(n2c(=O)[nH]c3ccc(F)cc32)CC1 | 8.7 L/min | 14 nM | 44 nM |  | 4400 nM | 

Second part, led by results:

CLH (Liver microsomes [2]) | Ki (D(2) dopamine receptor [3]) | EC50 [4] | Emax [5] | Structure (SMILES) | IC50 [1] | further results
13 L/min | 15 nM | 110 nM |  | O=C1COc2ccccc2N1CCCN1CCC(n2c(=O)[nH]c3c(F)cccc32)CC1 | 3400 nM | 
3.4 L/min | > 5000 nM |  |  | O=C(Cc1ccccc1)NC1CCN(CCCN2C(=O)COc3ccccc32)CC1 | 20000 nM | pKa [6]: 7.9; logP [7]: 2.4
5.1 L/min | 16 nM | 73 nM |  | O=C1COc2ccccc2N1CCCN1CCC(n2c(=O)[nH]c3ccccc32)CC1 |  | 
3.5 L/min | 1250 nM | 1700 nM |  | O=C1COc2ccccc2N1CCCN1CCC(n2c(=O)[nH]c3cccnc32)CC1 | 13000 nM | 
2.6 L/min | 650 nM |  | 8% | O=C1COc2ccccc2N1CCCN1CCC(n2c(=O)[nH]c3ncccc32)CC1 |  | 
3.9 L/min | 9.5 nM | 110 nM |  | O=C1CCc2ccccc2N1CCCN1CCC(n2c(=O)[nH]c3ccccc32)CC1 |  | Emax [8]: 8%; CL/F [9]: 50 mL/min/kg; EC50 [10]: 6.3 nM; pKa [6]: 7.6; logP [7]: 2.8; CLH (Hepatocyte): 160 mL/min; Emax [11]: 0%; CLH (Liver microsomes [12]): 130 mL/min; Emax [13]: 0%; Emax [14]: 0%
2.3 L/min | 55 nM |  | 31% | O=C1CCc2ccccc2N1OCCN1CCC(n2c(=O)[nH]c3ccccc32)CC1 |  | 
3.6 L/min |  |  | 7% | O=C1CCc2ccncc2N1CCCN1CCC(n2c(=O)[nH]c3ccccc32)CC1 |  | Activity (D(2) dopamine receptor [15]): 55%
2.8 L/min | 2200 nM | 12 nM |  | O=C1CCc2ncccc2N1CCCN1CCC(n2c(=O)[nH]c3ccccc32)CC1 |  | 
9 L/min | 42 nM | 160 nM |  | O=C1CCc2ccccc2N1CCCN1CCC(c2ccc3[nH]ccc3c2)CC1 | 4400 nM | pKa [6]: 9; logP [7]: 4.1
9.4 L/min | 1100 nM |  | 0% | O=C1CCc2cnccc2N1CCCN1CCC(n2c(=O)[nH]c3ccccc32)CC1 |  | 
